The labels stand for the following.
B1: Osa-1-4 twister ribozyme (parent)
chain: CCGCCUAACACUGCCAAUGCCGGUCCCAAGCCCGGAUAAAAGUGGAGGGGGCGG

The data set covers variants of B1. In words: self-cleavage, relative activity (ratio to wild type); higher = more cleavage; co-transcriptional. The procedure, abridged:
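For each read, cleavage status was taken from whether upstream sequence was present. The reads came from an Oryza sativa twister ribozyme of 54 nucleotides, whose DNA template was synthesised with 97 % wild-type base and 1 % of each other base at the 48 positions downstream of the cleavage site. The template was transcribed in vitro at 37 °C for 2 h with co-transcriptional self-cleavage, and the RNA was reverse-transcribed using a template-switching oligonucleotide, PCR-amplified and deep-sequenced. Relative activity is the fraction cleaved normalised to wild type.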
As to G35C G54A, the self-cleavage was 0.2.
As to G35C G54C, the self-cleavage amounted to 0.13.
The result for G35C G54U reads 0.36; that for G34U G45C, 0.05; that for G34U G45U, 0.08.
As for G34U G45A, the self-cleavage worked out at 0.09.
With G35C G47C the figure was 0.05; with G35C G47A, 0.05; with G35C G47U, 0.05.
With A36C C14U the figure was 0.09; with A36C C14A, 0.06; with A36C C14G, 0.06.
With A36C A41C the figure was 0.6; with A36C A41G, 0.13; with A36C A41U, 0.91.
G34C G45U: the self-cleavage is 0.06.
With G34C G45A, the self-cleavage amounted to 0.05.
Regarding G34C G45C, the self-cleavage was determined as 0.06.
The result for G34U G50A reads 0.26.
For the variant G34U G50U, the self-cleavage was 0.73.
The result for G34U G50C reads 0.39; that for G34A G50A, 0.29; that for G34A G50U, 0.83.
With G34A G50C the figure was 0.6.
The result for G35C U37A reads 0.93; that for G35C U37C, 0.94; that for G35C U37G, 0.9.
Consider G35U U24C, for which the self-cleavage came out at 0.08.
The result for G35U U24A reads 0.2; that for G35U U24G, 0.03; that for G34C U24C, 0.06.
The result for G34C U24A reads 0.07; that for G34C U24G, 0.02.
In the case of G35A U43A, the self-cleavage turned out to be 0.46.
The result for G35A U43C reads 0.41.
With G35A U43G the figure was 0.12; with G34C G50C, 0.19.
For G34C G50U, the self-cleavage is 0.41.
With G34C G50A the figure was 0.23.
With A36C C21A the figure was 0.54.
A36C C21G: the self-cleavage came to 0.05.
A36C C21U: the self-cleavage came to 0.46.
The result for G34U U18G reads 0.58; that for G34U U18A, 0.64.
As to G34U U18C, the self-cleavage was found to be 0.31.
G35A U18G: the self-cleavage was found to be 0.79.
With G35A U18C the figure was 0.52; with G35A U18A, 0.79.
On to G34A U18C, for which the self-cleavage amounted to 0.43.
As to G34A U18G, the self-cleavage was 0.71.
With G34A U18A the figure was 0.73; with G34A G48U, 0.06; with G35U G47C, 0.07.
As for G35U G47U, the self-cleavage was 0.14.
With G35U G47A the figure was 0.15; with G34A G51A, 0.15.
With G34A G51C the figure was 0.06.
The result for G34A G51U reads 0.1; that for A36C G13U, 0.02.
Take A36C G13C: the self-cleavage was 0.03.
The result for A36C G13A reads 0.04.
Consider G35A G54A, for which the self-cleavage was determined as 0.85.
Take G35A G54C: the self-cleavage turned out to be 0.85.
With G35A G54U the figure was 0.81; with A36C A38G, 0.54; with A36C A38U, 0.79.
With A36C A38C the figure was 0.81.
With A36C C25G the figure was 0.04; with A36C C25U, 0.1; with A36C C25A, 0.06.
For G35U G44A, the self-cleavage came to 0.88.
The result for G35U G44U reads 0.74; that for G35U G44C, 0.74.
Consider G34A G49U, for which the self-cleavage was found to be 0.1.
The result for G34A G49A reads 0.13; that for G34A G49C, 0.07.
Regarding G34C U18A, the self-cleavage was 0.43.
The result for G34C U18G reads 0.15; that for G34C U18C, 0.36.
With G35A G53C the figure was 0.08; with G35A G53A, 0.68.
The result for G35A G53U reads 0.22; that for G35A G47U, 0.18; that for G35A G47C, 0.11.
As for G35A G47A, the self-cleavage is 0.27.
With A36C C9G the figure was 0.11; with A36C C9A, 0.08; with A36C C9U, 0.21.
Regarding G35A U12C, the self-cleavage is 0.48.
For G35A U12A, the self-cleavage was found to be 0.61.
For G35A U12G, the self-cleavage came out at 0.06.
On to G34C G53A, for which the self-cleavage amounted to 0.09.
As to G34C G53U, the self-cleavage came to 0.07.
Regarding G34C G53C, the self-cleavage worked out at 0.09.
With G34A U37C the figure was 0.89; with G34A U37A, 0.88; with G34A U37G, 0.88.
The result for G34U G51U reads 0.06; that for G34U G51A, 0.1.
In the case of G34U G51C, the self-cleavage is 0.05.
With G34U U12C the figure was 0.14; with G34U U12G, 0.05.
As to G34U U12A, the self-cleavage was 0.14.
For G35U G51U, the self-cleavage is 0.15.
With G35U G51C the figure was 0.06.
With G35U G51A the figure was 0.25.
As to A36C C20G, the self-cleavage came to 0.09.
In the case of A36C C20U, the self-cleavage was found to be 0.88.
For the variant A36C C20A, the self-cleavage is 0.81.
For A36C C52A, the self-cleavage was 0.37.
Regarding A36C C52U, the self-cleavage stood at 0.82.
The result for A36C C52G reads 0.51; that for A36C C15A, 0.24.
On to A36C C15G, for which the self-cleavage was determined as 0.25.
The result for A36C C15U reads 0.12; that for G34C G35A, 0.39.
The result for G34C G35U reads 0.28; that for G34C G35C, 0.11; that for G35U G48A, 0.09.
The result for G35U G48C reads 0.07; that for G35U G48U, 0.08.
Take G34U G44U: the self-cleavage came out at 0.5.
Turning to G34U G44C, the self-cleavage was 0.41.
The result for G34U G44A reads 0.55; that for G35C U12C, 0.09; that for G35C U12A, 0.08.
Regarding G35C U12G, the self-cleavage was 0.07.
For G35U G42A, the self-cleavage was 0.35.
Regarding G35U G42C, the self-cleavage worked out at 0.11.
The result for G35U G42U reads 0.08.
For G35A G48U, the self-cleavage was found to be 0.09.
Take G35A G48A: the self-cleavage was 0.12.
The result for G35A G48C reads 0.1; that for A36C, 0.86; that for A36C A8C, 0.06.
The result for A36C A8U reads 0.09; that for A36C A8G, 0.14.
The result for G34A U24A reads 0.18.
Consider G34A U24C, for which the self-cleavage was found to be 0.06.
G34A U24G: the self-cleavage turned out to be 0.03.
On to G35U G49C, for which the self-cleavage was determined as 0.06.
Take G35U G49U: the self-cleavage came out at 0.1.
With G35U G49A, the self-cleavage worked out at 0.11.
The result for G34U U37G reads 0.87.
Take G34U U37A: the self-cleavage worked out at 0.79.
For G34U U37C, the self-cleavage was found to be 0.84.
The result for G34U G48A reads 0.07; that for G34U G48C, 0.07.
With G34U G48U the figure was 0.05; with G35U G54U, 0.8; with G35U G54A, 0.8.
The result for G35U G54C reads 0.77; that for A36C C27A, 0.07; that for A36C C27U, 0.09.
For A36C C27G, the self-cleavage is 0.05.
In the case of G34A U12C, the self-cleavage was found to be 0.19.
With G34A U12A the figure was 0.23; with G34A U12G, 0.07; with G35C G45C, 0.07.
With G35C G45U, the self-cleavage worked out at 0.05.
Take G35C G45A: the self-cleavage stood at 0.05.
With G35C G51A the figure was 0.09; with G35C G51U, 0.06.
On to G35C G51C, for which the self-cleavage was found to be 0.05.
For G34U G42U, the self-cleavage was 0.07.
With G34U G42A the figure was 0.13; with G34U G42C, 0.08.

Source of the values: the RNAGym collection of RNA variant scans (doi:10.1002/anie.201605470).
